Test system: MS2 coat protein
Test: apparent Kd, MS2 coat protein; higher = weaker binding; RNA-MaP array; FMN 200 µM where present
Summary of the method: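 Green signal was scaled to red-channel RNA signal and control-cluster median Fmax, and the apparent Kd was taken as the median of filtered per-cluster binding-curve fits. The binding series used SNAP-549-labelled MS2 coat protein from 0.7 or 1.5 nM, doubling to 3 µM, on designs transcribed by stalled E. coli RNA polymerase on Illumina sequencing-chip clusters. Each series ran without and then with constant ligand in 100 mM Tris-HCl pH 7.5, 80 mM KCl, 4 mM MgCl2, BSA, DTT, yeast tRNA and Tween-20.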

[1] = designed as: OFF switch for flavin mononucleotide, no ligand
[2] = ligand present: flavin mononucleotide, designed as: OFF switch for flavin mononucleotide
[3] = designed as: ON switch for flavin mononucleotide, no ligand
[4] = ligand present: flavin mononucleotide, designed as: ON switch for flavin mononucleotide

| Sequence | apparent Kd [1] [nM] | apparent Kd [2] [nM] | apparent Kd [3] [nM] | apparent Kd [4] [nM] |
| --- | --- | --- | --- | --- |
| AGUUGGCGAGGAUAUACAUGAGGAUCACCCAUGUGAGAGAAUAAAGUGAGGAAGAAAAGUAGAAGGCGCUGACA | 47.8 | 154 | – | – |
| AGUUUUGUACAUGAGGAUCACCCAUGUUAAUAUGUGGUAGUCAGAAGGCAUUGUUAGAGUAUAUAUGAGGAUAUGAUUAGUCAG | – | – | 58.3 | 27.9 |
| AUAAAACAAAACCACACAUGAGGAUCACCCAUGUCAAGAUUACAGGAUAUCCGGCAGAGAUGCAAGGAGAAGGGUGAUCCCAAA | – | – | 17.3 | 56.9 |
| AUAAAACAUGAGGAUCACCCAUGUCAACAAAGUCGAGGAUAUGGGCAAAGAAAAUAAGAACCAGAAGGCGAAUAAU | – | – | 260 | 45 |
| AUAAAACAUGAGGAUCACCCAUGUCAACAAAGUCGAGGAUAUGGGCAAAUAAAAUAAGAACCAGAAGGCGUAUAAU | – | – | – | 94.3 |
| AUAAGUGCAGGAUAUACGAAAUGCUAGCGAAAGCUAGCAUAACAUGAGGAUCACCCAUGUAGAAGGGCACAAUA | 28.4 | 21.5 | – | – |
| AUAAUACAUGAGGAUCACCCAUGUAAUUUAACUUGUAAGAUCAAGGAUAUCAGCUCGAUUAGAGCUGAGAAGGUGAUCACAUGU | – | – | 154 | 229 |
| AUAAUUUUAUAUAUCAUUUUAAUCAGAAGGCAUAACAUGAGGAUCACCCAUGUAAAUUAUUGUUAUGAGGAUAUGAAUUGGUUA | 14.4 | 54.8 | – | – |
| AUAAUUUUGUAGAAGGUACGUGAUUAGUCAAAGUAAGGAUAUACUGACAUGAGGAUCACCCAUGUUUUAAUAGUUAACAGUUCU | – | – | 12.8 | 7.99 |
| AUACAUGAGGAUCACCCAUGUAAUUAAUUAAUUAAUAAGAUCAAGGAUAUCAGCUCGAAUAGAGCUGAGAAGGUGAUCACAUGU | – | – | 240 | 266 |
| AUACAUGAGGAUCACCCAUGUUACAUGGCCUUGAUAGAUUGUAGAAGGAUGUUAUUAUUAAUUUCAUAGGAUAUACUAUUUAGU | 106 | 83.9 | – | – |
| AUAGAAGUCUAGAAGGACCUAGCUGUAUACCGUCGAGGUAUAUAGCUAGGUAGGAUAUGGGACAUGAGGAUCACCCAUGUGUUG | – | – | 32.9 | 9.19 |
| AUAGCAUACCGAGGAUAUUCAUAUAAUAAAUAAACAUGAGGAUCACCCAUGUGGCGAAAGCCUAGGGAGAAGGCGGAAUGCUAC | – | – | 225 | 25.3 |
| AUAGUGCCGGAGAAGGACGUACCACAUGUUGAUCACCGAUAUAAGGAACGUAGGAUAUUCGACAUGAGGAUCACCCAUGUGGAU | – | – | 101 | 64.7 |
| AUAGUGCGCGAGAAGGACGUACCACAUGUGGAUCACCUAUAUAAGGAACGUAGGAUAUUGCACAUGAGGAUCACCCAUGUGGAU | – | – | 41.4 | 34.1 |
| AUAUAACCUAGCAAAAUUUAAUAACAUGAGGAUCACCCAUGUAGAAGGCUGUCCUAAAAUAGGACAGAGGAUAUACGUGCUAGG | 5.43 | 6.73 | – | – |
| AUAUAGCGAGGAUAUACAUGAGGAUCACCCAUGUGGUAGUAGAUACGGUAGGGCUAGUGUAGAAGGUGUUAUGA | 139 | 87.9 | – | – |
| AUAUAUAUCCAGAAGGUGCCAGCGAGAGCUGCACAUGAGGAUCACCCAUGUUGUCGGUGACGACGCAAGGAUAUGGAUAUAUAU | – | – | 28.2 | 7.43 |
| AUAUCAUACCAAGGAUAUUUAAGAUUUGUGUAGACAUGAGGAUCACCCAUGUGGCGUUAGUCACGGGAGAAGGUGGUAUGAUAU | – | – | 978 | 205 |
| AUAUCCGAAGCAGGAUAUCGACGAGGUGUCGAGGUAGAGCGUACUCACAUGAGGAUCACCCAUGUCGAGAAGGGCUACAGGAUA | 27.8 | 52.2 | – | – |
| AUAUCUUACCAAGGAUAUUUAAGAUUUGUGUAGACAUGAGGAUCACCCAUGUGGCGUUAGUCACGGGAGAAGGUGGUUUGAUAU | – | – | 140 | 648 |
| AUAUGAUAGAUAGGAUAUACAGAUGAAUAAUAAGUAGAAGGAUCAAAUGGGAAUUAUACAUGAGGAUCACCCAUGUUUUUGAAU | – | – | 45 | 33.6 |
| AUAUGAUAGAUAGGAUAUACAUUGGAUUUAAAAGUAGAAGGAUCAAGUGGGAAUUAUACAUGAGGAUCACCCAUGUUUUUGGAU | – | – | 59 | 46.7 |
